Assay [1] addresses Tyrosine-protein kinase Blk (Homo sapiens) (UniProt P51451). Kind of assay: Inhibition of BLK at 1 uM. The method, boiled down:
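Ambit KINOMEscan screen at a single concentration across a 250–400 kinase panel, recorded as percent inhibition. Selectivity was expressed as S(90), the fraction of kinases inhibited >90%.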

Assay [2] addresses T1, Mitogen-activated protein kinase kinase kinase 19 (Homo sapiens) (UniProt Q56UN5).
T1 sequence (whole entry): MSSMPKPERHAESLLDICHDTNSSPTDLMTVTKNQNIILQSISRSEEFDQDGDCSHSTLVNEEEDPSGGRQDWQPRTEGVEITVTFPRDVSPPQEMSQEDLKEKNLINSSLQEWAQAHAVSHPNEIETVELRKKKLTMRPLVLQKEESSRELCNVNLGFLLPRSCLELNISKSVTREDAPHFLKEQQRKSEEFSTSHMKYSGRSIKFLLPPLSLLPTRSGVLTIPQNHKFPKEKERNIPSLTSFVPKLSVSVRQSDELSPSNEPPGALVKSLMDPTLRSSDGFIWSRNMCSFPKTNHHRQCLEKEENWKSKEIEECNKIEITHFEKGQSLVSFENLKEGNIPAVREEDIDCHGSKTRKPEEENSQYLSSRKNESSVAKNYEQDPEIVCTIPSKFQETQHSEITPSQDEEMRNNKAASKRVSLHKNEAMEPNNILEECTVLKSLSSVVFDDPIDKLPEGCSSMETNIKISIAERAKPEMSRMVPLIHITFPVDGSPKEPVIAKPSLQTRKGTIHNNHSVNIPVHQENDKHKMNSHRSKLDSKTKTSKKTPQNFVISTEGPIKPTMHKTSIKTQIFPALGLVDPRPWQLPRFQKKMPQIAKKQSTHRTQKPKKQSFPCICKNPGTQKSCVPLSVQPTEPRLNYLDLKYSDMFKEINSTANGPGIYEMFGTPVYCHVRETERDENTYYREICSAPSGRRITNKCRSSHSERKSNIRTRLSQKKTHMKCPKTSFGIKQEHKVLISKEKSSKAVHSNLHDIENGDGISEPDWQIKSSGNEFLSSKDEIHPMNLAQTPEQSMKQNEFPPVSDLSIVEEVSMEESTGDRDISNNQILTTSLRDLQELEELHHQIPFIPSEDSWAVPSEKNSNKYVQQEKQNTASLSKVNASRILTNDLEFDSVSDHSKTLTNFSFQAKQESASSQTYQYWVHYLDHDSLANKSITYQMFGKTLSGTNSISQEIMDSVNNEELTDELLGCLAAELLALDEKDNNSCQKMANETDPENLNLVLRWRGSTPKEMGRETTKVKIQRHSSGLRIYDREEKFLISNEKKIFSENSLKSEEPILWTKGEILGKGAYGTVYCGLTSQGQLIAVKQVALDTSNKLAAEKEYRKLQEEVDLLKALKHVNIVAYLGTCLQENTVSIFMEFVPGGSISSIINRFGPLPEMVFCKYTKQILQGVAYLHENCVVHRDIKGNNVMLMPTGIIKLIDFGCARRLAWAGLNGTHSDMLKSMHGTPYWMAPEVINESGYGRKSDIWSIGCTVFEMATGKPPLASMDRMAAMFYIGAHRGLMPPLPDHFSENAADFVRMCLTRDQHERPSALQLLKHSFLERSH
The assay can be described thus: Inhibition of YSK4 at 1 uM.

Assay [3] has as its target Serine/threonine-protein kinase 38-like (Homo sapiens) (UniProt Q9Y2H1). The assay can be described thus: Inhibition of NDR2 at 1 uM.
The target of assay [4] is ALK tyrosine kinase receptor (Homo sapiens, UniProt Q9UM73). The assay can be described thus: Inhibition of ALK phosphorylation in human Karpas-299 cells by immunoblotting and ELISA. Format: cell-based. The method, boiled down:
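Karpas-299 cells were treated with compound, then lysed in Tris pH 7.5 / 1% Triton X-100 buffer containing phosphatase and protease inhibitors, briefly sonicated and cleared. For immunoblots, SDS–PAGE was probed with phospho-NPM-ALK(Y664) or total ALK antibodies and bands were quantified by ECL. For ELISA, lysates were captured overnight at 4 °C on anti-ALK, detected with anti-phospho-ALK(Y664) plus AP secondary, and read by 4-MeUP fluorescence.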

In assay [5] the target is Tyrosine-protein kinase Fgr (Homo sapiens) (UniProt P09769). The assay can be described thus: Inhibition of FGR at 1 uM. The procedure, abridged:
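Single-concentration screen on the Ambit KINOMEscan platform, run against a panel of 250–400 kinases. Per-kinase inhibition was also summarized as S(90), the fraction of kinases inhibited by more than 90%.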

The target of assay [6] is T2, Serine/threonine-protein kinase PLK4 (Homo sapiens) (UniProt O00444).
T2 sequence (whole entry): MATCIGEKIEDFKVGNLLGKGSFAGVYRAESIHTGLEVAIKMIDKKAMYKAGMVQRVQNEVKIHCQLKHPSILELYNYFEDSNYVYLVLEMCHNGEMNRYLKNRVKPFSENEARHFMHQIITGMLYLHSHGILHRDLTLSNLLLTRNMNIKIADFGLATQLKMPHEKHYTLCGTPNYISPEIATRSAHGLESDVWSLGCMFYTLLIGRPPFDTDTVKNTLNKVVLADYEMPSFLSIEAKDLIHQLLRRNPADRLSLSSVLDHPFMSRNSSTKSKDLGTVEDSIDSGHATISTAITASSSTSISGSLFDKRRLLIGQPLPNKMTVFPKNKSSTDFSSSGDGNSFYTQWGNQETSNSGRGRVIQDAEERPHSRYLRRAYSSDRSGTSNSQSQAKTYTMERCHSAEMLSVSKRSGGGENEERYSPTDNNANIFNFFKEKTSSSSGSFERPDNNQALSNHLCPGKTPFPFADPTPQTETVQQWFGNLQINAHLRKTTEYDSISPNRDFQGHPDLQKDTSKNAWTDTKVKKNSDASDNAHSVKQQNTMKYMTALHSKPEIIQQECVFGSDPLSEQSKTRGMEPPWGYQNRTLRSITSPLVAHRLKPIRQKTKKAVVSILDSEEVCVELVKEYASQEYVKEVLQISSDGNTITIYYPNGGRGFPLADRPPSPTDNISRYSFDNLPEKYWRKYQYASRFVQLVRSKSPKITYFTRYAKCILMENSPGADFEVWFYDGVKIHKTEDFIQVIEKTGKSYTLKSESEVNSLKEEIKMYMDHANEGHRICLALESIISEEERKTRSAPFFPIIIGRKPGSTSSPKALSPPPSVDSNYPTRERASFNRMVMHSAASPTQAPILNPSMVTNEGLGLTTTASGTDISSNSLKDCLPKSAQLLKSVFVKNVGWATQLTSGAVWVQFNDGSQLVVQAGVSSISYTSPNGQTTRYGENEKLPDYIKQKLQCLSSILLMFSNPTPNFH
The assay can be described thus: Inhibition of PLK4 at 1 uM.

pIC50: −log10 of the molar value. A value given as a limit tells only on which side of the number the result lay.

Sequence of Tyrosine-protein kinase Fgr (Homo sapiens) (P09769 2-529 limits assumed): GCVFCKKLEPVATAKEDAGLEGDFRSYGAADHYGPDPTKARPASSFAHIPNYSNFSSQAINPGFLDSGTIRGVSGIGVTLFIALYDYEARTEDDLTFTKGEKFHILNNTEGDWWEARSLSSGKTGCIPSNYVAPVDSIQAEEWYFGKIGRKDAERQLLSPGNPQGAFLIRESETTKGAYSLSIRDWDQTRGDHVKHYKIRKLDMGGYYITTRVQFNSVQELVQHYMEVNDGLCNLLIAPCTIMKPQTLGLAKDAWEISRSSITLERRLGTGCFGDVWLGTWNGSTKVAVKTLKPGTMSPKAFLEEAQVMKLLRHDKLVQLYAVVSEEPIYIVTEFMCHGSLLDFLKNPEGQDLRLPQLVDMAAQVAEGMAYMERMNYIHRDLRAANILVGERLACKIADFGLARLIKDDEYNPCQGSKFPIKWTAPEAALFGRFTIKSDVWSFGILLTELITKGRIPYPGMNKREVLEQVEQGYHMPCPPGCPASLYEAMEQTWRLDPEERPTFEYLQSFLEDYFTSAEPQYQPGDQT
Sequence of Tyrosine-protein kinase Blk (Homo sapiens) (P51451 2-505 limits assumed): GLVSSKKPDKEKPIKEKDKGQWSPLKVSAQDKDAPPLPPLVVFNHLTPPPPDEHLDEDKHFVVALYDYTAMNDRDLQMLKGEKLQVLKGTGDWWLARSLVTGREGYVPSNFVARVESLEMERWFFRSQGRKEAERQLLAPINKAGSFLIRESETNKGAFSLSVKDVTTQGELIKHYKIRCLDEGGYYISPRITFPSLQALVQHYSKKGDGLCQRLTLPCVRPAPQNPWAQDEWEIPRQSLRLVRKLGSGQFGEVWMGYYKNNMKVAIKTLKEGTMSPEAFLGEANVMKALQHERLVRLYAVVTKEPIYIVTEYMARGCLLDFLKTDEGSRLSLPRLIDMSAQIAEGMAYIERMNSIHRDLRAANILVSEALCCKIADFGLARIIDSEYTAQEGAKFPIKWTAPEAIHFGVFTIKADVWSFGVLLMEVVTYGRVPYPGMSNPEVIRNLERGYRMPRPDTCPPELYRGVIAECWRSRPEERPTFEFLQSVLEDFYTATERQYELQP
Sequence of Serine/threonine-protein kinase 38-like (Homo sapiens) (Q9Y2H1 2-464 limits assumed): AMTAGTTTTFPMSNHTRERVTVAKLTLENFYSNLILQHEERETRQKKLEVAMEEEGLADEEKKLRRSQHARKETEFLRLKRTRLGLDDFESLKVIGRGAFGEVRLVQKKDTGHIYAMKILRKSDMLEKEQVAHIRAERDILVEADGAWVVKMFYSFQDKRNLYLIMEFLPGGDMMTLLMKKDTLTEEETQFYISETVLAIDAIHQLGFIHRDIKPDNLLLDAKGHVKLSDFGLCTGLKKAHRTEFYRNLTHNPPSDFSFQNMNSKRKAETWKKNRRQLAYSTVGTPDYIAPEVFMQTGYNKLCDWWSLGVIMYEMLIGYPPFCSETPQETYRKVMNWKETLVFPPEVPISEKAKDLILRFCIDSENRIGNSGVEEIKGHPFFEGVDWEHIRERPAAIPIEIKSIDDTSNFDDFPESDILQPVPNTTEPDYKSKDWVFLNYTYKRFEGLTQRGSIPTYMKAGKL
Sequence of ALK tyrosine kinase receptor (Q9UM73 whole entry): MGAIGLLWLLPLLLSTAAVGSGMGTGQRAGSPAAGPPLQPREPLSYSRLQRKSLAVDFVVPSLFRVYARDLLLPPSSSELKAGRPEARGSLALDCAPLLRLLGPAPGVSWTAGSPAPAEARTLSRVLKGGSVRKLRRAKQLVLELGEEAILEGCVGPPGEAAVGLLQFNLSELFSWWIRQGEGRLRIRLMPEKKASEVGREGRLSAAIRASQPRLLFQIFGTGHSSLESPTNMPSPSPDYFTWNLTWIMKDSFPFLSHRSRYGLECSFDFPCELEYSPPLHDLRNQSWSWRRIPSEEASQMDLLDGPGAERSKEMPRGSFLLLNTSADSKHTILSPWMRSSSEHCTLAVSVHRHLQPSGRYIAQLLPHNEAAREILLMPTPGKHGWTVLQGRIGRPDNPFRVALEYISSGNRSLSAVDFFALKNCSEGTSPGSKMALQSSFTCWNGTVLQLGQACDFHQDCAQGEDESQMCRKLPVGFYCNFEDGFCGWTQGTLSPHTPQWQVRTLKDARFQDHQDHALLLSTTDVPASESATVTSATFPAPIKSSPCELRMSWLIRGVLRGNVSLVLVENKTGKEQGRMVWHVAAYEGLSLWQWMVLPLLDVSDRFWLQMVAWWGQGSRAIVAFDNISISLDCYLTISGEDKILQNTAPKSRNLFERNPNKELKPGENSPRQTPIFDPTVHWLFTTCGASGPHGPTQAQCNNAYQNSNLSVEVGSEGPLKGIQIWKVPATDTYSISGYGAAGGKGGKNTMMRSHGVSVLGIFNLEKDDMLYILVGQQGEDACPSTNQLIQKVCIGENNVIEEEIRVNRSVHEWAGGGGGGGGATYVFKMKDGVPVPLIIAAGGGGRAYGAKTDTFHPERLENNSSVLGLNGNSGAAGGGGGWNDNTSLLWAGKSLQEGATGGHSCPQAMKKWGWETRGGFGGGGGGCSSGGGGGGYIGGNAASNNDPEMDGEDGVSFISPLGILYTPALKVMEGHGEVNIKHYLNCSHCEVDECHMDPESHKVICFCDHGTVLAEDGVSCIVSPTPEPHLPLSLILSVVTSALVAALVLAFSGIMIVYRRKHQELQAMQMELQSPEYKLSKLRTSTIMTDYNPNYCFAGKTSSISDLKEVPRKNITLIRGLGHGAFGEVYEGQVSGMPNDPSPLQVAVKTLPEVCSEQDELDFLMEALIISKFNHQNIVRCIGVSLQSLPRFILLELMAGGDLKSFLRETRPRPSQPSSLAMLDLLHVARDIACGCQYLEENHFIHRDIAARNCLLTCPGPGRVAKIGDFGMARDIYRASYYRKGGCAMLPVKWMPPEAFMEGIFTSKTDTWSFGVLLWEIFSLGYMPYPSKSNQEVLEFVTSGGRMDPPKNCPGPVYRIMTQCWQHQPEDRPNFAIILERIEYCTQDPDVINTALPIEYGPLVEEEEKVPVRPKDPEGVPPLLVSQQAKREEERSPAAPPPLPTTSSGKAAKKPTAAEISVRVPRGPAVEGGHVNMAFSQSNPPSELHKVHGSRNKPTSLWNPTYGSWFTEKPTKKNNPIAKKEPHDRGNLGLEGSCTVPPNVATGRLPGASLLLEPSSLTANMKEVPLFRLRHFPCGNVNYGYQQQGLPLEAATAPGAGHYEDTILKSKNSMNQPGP

What is called inhibition is the change of the read-out against control, counted positive when it falls. A lower inhibition goes with a response near the control. One may read the pIC50 as the IC50 on a negative log10 scale, so that one unit is a factor of ten. Low readings indicate a high IC50, high ones a low IC50. As to `FC(F)(F)c1ccc(Cl)cc1CN1CCNc2ncc(-c3ccnc(N4CCNCC4)c3)cc21`, the inhibition in assay [1], in assay [2], in assay [3], in assay [5] and in assay [6] was less than 50% each time. Further, the pIC50 in assay [4] is 6.82.
For `CN1CCN(c2ccc(-c3cnc4c(c3)N(Cc3cc(F)ccc3F)CCN4)cn2)CC1`, the inhibition in assay [1], in assay [2], in assay [3], in assay [5] and in assay [6] was less than 50% each time. This compound had a negative-log IC50 (pIC50) in assay [4] of 6.70.
Take `CN1CCN(c2ccc(-c3cnc4c(c3)N(Cc3cc(Cl)ccc3Cl)CCN4)cn2)CC1`: the inhibition in assay [1], in assay [2], in assay [3], in assay [5] and in assay [6] was less than 50% in each case.
On to `O=C(O)c1ccc(-c2cnc3c(c2)N(Cc2cc(Cl)ccc2C(F)(F)F)CCN3)cc1`, for which the inhibition in assay [1] is less than 50%; in assay [3], less than 50%; in assay [5], less than 50%; in assay [6], 91.7%.
Turning to `CN1CCN(c2ccc(-c3cnc4c(c3)N(Cc3cc(Cl)ccc3C(F)(F)F)CCN4)cn2)CC1`, the inhibition in assay [1], in assay [2], in assay [3], in assay [5] and in assay [6] was less than 50% each time.
Take `COC1CCN(C(=O)c2ccc(-c3cnc4c(c3)N(Cc3cc(Cl)ccc3C(F)(F)F)CCN4)cc2)CC1`: the inhibition in assay [1] was less than 50%; in assay [3] it was less than 50%; in assay [5], less than 50%; in assay [6], 73.8%. In addition, in assay [4], the pIC50 is 6.35.
With `O=C(c1ccc(-c2cnc3c(c2)N(Cc2cc(Cl)ccc2C(F)(F)F)CCN3)cc1)N1CCC(N2CCCC2)CC1`, the inhibition in assay [1] was less than 50%; in assay [3], less than 50%; in assay [5], less than 50%; in assay [6], 92.4%. In assay [4], this compound gave a pIC50 of 6.60.
Consider `CN1CCN(c2ccc(-c3cnc4c(c3)N(Cc3c(F)ccc(F)c3Cl)CCN4)cn2)CC1`, for which the inhibition in assay [1], in assay [2], in assay [3], in assay [5] and in assay [6] was less than 50% each time.
For the compound `O=C(c1ccc(-c2cnc3c(c2)N(Cc2cc(Cl)ccc2C(F)(F)F)CCN3)cc1)N1CCCCC1`, the inhibition in assay [1], in assay [3], in assay [5] and in assay [6] was less than 50% each time.
Take `CC(=O)N1CCN(c2cc(-c3cnc4c(c3)N(Cc3cc(Cl)ccc3C(F)(F)F)CCN4)ccn2)CC1`: the inhibition in assay [1], in assay [2], in assay [3], in assay [5] and in assay [6] was less than 50% each time. For the same compound, in assay [4], the negative logarithm of the IC50 (pIC50) is 6.60.

For the origin of these results see ChEMBL document CHEMBL1165965, “Synthesis and structure-activity relationships of 1,2,3,4-tetrahydropyrido[2,3-b]pyrazines as potent and selective inhibitors of the anaplastic lymphoma kinase” (Bioorg Med Chem, 2010).
